Measured values as given in ChEMBL document CHEMBL1148377, “Identification of novel binding interactions in the development of potent, selective 2-naphthamidine inhibitors of urokinase. Synthesis, structural analysis, and SAR of N-phenyl amide 6-substitution” (J Med Chem, 2004).

Assays:
[1] = target: Urokinase-type plasminogen activator (Homo sapiens, UniProt P00749)
Plasma kallikrein = Plasma kallikrein (Homo sapiens, UniProt P03952); experiment: Binding affinity against human plasma kallikrein.; format: cell-free
Chain of Plasma kallikrein (P03952 20-390 limits assumed): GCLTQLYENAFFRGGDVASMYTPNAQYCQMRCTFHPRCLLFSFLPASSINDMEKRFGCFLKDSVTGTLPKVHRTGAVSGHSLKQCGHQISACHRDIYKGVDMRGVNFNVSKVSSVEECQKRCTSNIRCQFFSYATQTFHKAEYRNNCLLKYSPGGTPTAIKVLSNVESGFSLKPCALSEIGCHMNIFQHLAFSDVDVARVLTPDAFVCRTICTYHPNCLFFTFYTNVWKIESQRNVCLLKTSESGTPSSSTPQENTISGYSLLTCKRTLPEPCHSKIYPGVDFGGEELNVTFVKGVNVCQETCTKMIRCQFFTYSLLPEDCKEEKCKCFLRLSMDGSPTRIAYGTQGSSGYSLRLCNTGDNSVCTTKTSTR
Chain of Plasma kallikrein (P03952 391-638 limits assumed): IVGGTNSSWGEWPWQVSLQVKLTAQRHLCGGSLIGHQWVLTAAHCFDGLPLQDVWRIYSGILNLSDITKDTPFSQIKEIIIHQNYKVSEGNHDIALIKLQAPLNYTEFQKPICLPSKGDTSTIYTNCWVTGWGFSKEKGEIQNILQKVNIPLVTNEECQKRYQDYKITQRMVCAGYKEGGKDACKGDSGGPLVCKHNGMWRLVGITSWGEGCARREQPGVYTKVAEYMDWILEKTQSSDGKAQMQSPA
How it was run: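 Enzyme: human plasma kallikrein at 100 ng/mL. Substrate: S-2302 (H-D-Pro-Phe-Arg-pNA) at 330 μM. Conditions were pH 7.4, 50 mM Tris/0.15 M NaCl/0.5% Pluronic F-68, with compounds from DMSO at 0.01–250 μM. Substrate addition started each reaction, followed by pNA release at 405 nm over 15 min. Ki was calculated from rate-based percent inhibition using previously established Km.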

Plasminogen = Plasminogen (Homo sapiens, UniProt P00747); experiment: Binding affinity towards human plasmin.
Chain of Plasminogen (P00747 97-580 limits assumed): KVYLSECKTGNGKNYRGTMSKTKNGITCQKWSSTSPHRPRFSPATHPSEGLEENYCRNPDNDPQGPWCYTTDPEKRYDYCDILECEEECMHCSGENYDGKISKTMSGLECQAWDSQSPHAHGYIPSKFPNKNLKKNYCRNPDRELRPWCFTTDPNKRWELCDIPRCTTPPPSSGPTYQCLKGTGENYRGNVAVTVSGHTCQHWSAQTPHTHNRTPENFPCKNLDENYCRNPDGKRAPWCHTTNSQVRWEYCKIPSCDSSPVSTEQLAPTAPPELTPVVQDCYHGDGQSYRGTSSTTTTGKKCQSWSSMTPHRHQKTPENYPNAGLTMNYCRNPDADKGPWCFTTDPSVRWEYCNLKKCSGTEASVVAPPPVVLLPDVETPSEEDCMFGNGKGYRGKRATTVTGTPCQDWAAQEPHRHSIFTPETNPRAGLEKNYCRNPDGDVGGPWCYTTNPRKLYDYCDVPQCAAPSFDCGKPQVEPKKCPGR
Chain of Plasminogen (P00747 581-810 limits assumed): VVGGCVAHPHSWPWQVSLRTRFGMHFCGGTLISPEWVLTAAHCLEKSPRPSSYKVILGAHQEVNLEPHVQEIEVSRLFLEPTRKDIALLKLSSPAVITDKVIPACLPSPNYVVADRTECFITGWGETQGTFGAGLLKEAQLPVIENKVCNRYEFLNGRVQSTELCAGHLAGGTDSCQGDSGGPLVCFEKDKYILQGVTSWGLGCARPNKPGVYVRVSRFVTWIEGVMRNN
How it was run: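 Uses human plasmin at 18 nM with S-2251 (H-D-Val-Leu-Lys-pNA) at 360 μM. The buffer was 50 mM Tris/0.15 M NaCl + 0.5% Pluronic F-68, pH 7.4, and compounds were added in DMSO at 0.01–250 μM. After substrate start, absorbance at 405 nm was tracked for 15 min. Percent inhibition came from rates, and Ki from percent inhibition with established Km values.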

Prothrombin = Prothrombin (Homo sapiens, UniProt P00734); experiment: Binding affinity against human alpha thrombin.
[2] = target: Tissue-type plasminogen activator (Homo sapiens, UniProt P00750); experiment: Binding affinity towards human Tissue type plasminogen activator.
Chain of Tissue-type plasminogen activator (P00750 whole entry): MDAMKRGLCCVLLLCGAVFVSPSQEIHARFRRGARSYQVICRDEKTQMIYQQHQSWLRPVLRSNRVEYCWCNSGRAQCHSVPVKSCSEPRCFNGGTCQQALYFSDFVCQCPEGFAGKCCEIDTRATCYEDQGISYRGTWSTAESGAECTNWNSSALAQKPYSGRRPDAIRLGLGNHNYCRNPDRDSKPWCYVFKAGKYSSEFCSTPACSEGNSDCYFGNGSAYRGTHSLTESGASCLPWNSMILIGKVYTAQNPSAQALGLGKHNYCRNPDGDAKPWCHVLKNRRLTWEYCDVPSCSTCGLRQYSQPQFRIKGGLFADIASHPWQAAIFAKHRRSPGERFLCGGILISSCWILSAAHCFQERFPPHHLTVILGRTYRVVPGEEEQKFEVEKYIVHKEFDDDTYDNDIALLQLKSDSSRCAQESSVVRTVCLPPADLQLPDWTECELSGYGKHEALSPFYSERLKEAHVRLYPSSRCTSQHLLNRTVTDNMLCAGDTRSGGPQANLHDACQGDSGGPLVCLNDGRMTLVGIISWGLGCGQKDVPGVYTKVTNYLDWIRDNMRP
How it was run: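 Human tPA (1 μg/mL) was run against S-2288 (H-D-Ile-Pro-Arg-pNA) at 1350 μM in Tris 50 mM/NaCl 0.15 M/0.5% Pluronic F-68 buffer at pH 7.4. Test agents in DMSO spanned 0.01–250 μM. Substrate addition began the reaction, and p-nitroaniline formation at 405 nm was followed for 15 min. Ki derived from percent inhibition and previously determined Km.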

Row | Structure (SMILES) | Ki [1] [nM] | Ki (Plasma kallikrein) [nM] | Ki (Plasminogen) [nM] | Ki (Prothrombin) [nM] | Ki [2] [nM]
1 | N=C(N)c1ccc2cc(C(=O)Nc3cccc(Oc4ccccc4)c3)ccc2c1 | 517 |  |  |  | 
2 | CC(C)Oc1cc(NC(=O)c2ccc3cc(C(=N)N)ccc3c2)cc(OC(C)C)c1 | 28 | 4300 | 1060 | 21700 | 790
3 | CCOc1cccc(NC(=O)c2ccc3cc(C(=N)N)ccc3c2)c1 | 82 |  |  |  | 
4 | N=C(N)c1ccc2cc(C(=O)Nc3ccc4c(c3)C(C3CCCC3)=NCC4)ccc2c1 | 35.5 | 849 | 765 | 5310 | 3130
5 | N#Cc1ccc2cc(NC(=O)c3ccccc3)ccc2c1 |  | 8000 | 5560 | 17600 | > 100000
6 | CC(C)CC1=NCCc2ccc(NC(=O)c3ccc4cc(C(=N)N)ccc4c3)cc21 | 161 |  |  |  | 
7 | CC(C)CC1NCCc2ccc(NC(=O)c3ccc4cc(C(=N)N)ccc4c3)cc21 (stereo not drawn) | 123 | 1350 | 1190 | 7310 | > 50000
8 | CCC1CNCc2ccc(NC(=O)c3ccc4cc(C(=N)N)ccc4c3)cc21 (stereo not drawn) |  | 145 | 1120 | 6440 | 1650
9 | N=C(N)c1ccc2cc(C(=O)Nc3ccccc3)ccc2c1 |  | 2500 | 1950 | 5640 | 31800
10 | CCc1ccc(NC(=O)c2ccc3cc(C(=N)N)ccc3c2)cc1 | 736 | 18100 | 3870 | 43700 | 83900
11 | COc1cccc(NC(=O)c2ccc3cc(C(=N)N)ccc3c2)c1 | 233 |  |  |  | 
12 | CC(C)C1=NCCc2ccc(NC(=O)c3ccc4cc(C(=N)N)ccc4c3)cc21 |  | 436 | 768 | 4990 | 1840
13 | CC(C)Oc1cc(NC(=O)c2ccc3cc(C(=N)N)ccc3c2)cc(OC2CCCC2)c1 | 22 | 3330 | 966 | 21600 | 844

Second part, the compound after the results:

Row | Ki [1] [nM] | Ki (Plasma kallikrein) [nM] | Ki (Plasminogen) [nM] | Ki (Prothrombin) [nM] | Ki [2] [nM] | Structure (SMILES)
14 | 104 |  |  |  |  | CCC(CC)Oc1cccc(NC(=O)c2ccc3cc(C(=N)N)ccc3c2)c1
15 |  | 7170 | 16000 | > 100000 | 58400 | [H]/N=C(\N)c1ccc2cc(C(=O)Nc3ccc(CN)cc3)ccc2c1
16 | 26.5 | 400 | 833 | 10200 | 3950 | N=C(N)c1ccc2cc(C(=O)Nc3ccc4c(c3)C(C3CCCC3)NCC4)ccc2c1 (stereo not drawn)
17 |  | 2720 | 498 | 5580 | 3390 | N=C(N)c1ccc2cc(C(=O)Nc3cccc(OC4CCCC4)c3)ccc2c1
18 | 15500 |  |  |  |  | CN(C(=O)c1ccc2cc(C(=N)N)ccc2c1)c1ccccc1
19 | 5910 | 22500 | 51300 |  | > 100000 | N=C(N)c1ccc2ccccc2c1
20 | 139 |  |  |  |  | COc1cc(NC(=O)c2ccc3cc(C(=N)N)ccc3c2)cc(OC)c1
21 |  | 2570 | 3820 | 35100 | 8350 | N=C(N)c1ccc2cc(C(=O)Nc3ccc(CO)cc3)ccc2c1
22 |  | 1370 | 554 | 3490 | 2370 | CC(C)Oc1cccc(NC(=O)c2ccc3cc(C(=N)N)ccc3c2)c1
23 |  | 112 | 1030 | 6920 | 2320 | N=C(N)c1ccc2cc(C(=O)Nc3ccc4c(c3)CCNC4)ccc2c1
24 | 326 | 2430 | 1970 | 2350 | > 100000 | N=C(N)c1ccc2cc(C(=O)Nc3ccc(C(N)=O)cc3)ccc2c1
25 | 167 |  |  |  |  | N=C(N)c1ccc2cc(C(=O)Nc3cccc(CC4CCCC4)c3)ccc2c1
26 | 8700 |  |  |  |  | CNC(=O)c1ccc2cc(C(=N)N)ccc2c1
27 |  | 230 | 631 | 5720 | 1120 | CC(C)C1NCCc2ccc(NC(=O)c3ccc4cc(C(=N)N)ccc4c3)cc21 (stereo not drawn)
